ChEMBL document CHEMBL1121840, “Synthesis and antiinflammatory activity of 2,2'-diaminobiphenyl derivatives” (J Med Chem, 1981)

Assays:
Rattus norvegicus [1] = experiment: Compound was tested for antiinflammatory activity in rats by carrageenam edema test after peroral administration of 200 mg/kg dose; no significant effect; type: functional, organism-based; parameters: dose 200 mg/kg
Procedure, shortened: (§1)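 CD-COBS rats, both sexes. The drug was given orally as a suspension in 1% acacia gum (10 mL/kg), then carrageenan foot edema was induced per Winter et al. Read-out was % inhibition of edema; N = 5 rats per group; Dunnet's test. "No significant effect" means inhibition below 15%.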

Rattus norvegicus [2] = experiment: Compound was tested for antiinflammatory activity in rats by adjuvant arthritis test after peroral administration of 50 mg/kg dose; type: functional; settings: route oral
Rattus norvegicus [3] = experiment: Compound was tested for antiinflammatory activity in rats by adjuvant arthritis test after peroral administration of 50 mg/kg dose; no significant effect; type: functional, organism-based; parameters: dose 50 mg/kg
Rattus norvegicus [4] = experiment: Compound was tested for antiinflammatory activity in rats by carrageenam edema test after peroral administration of 200 mg/kg dose; type: functional; settings: route oral; procedure, shortened: as §1
Rattus norvegicus [5] = experiment: Compound was tested for antiinflammatory activity in rat by adjuvant arthritis test after peroral administration of 50 mg/kg dose; no significant effect; type: functional, organism-based; parameters: dose 50 mg/kg
Rattus norvegicus [6] = experiment: Compound was tested for antiinflammatory activity in rat by carrageenam edema test after peroral administration of 200 mg/kg dose; type: functional; settings: route oral; procedure, shortened: as §1
Rattus norvegicus [7] = experiment: Compound was tested for antiinflammatory activity in rat by adjuvant arthritis test after peroral administration of 50 mg/kg dose; type: functional; settings: route oral
Rattus norvegicus [8] = experiment: Compound was tested for antiinflammatory activity in rat by carrageenam edema test after peroral administration of 200 mg/kg dose; no significant effect; type: functional, organism-based; parameters: dose 200 mg/kg; procedure, shortened: as §1
Rattus norvegicus [9] = experiment: Compound was tested for antiinflammatory activity in Rat by carrageenam edema test after peroral administration of 200 mg/kg dose; type: functional; settings: route oral; procedure, shortened: as §1
[10] = Compound was tested for lethal dose in mice after oral administration; type: ADME, organism-based; settings: mouse, in vivo
Procedure, shortened: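 CD1 mice of both sexes given single oral dose of compound suspended in 1% acacia gum (20 mL/kg); LD50 calculated by probit method.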

Mus musculus = experiment: Compound was tested for analgesic activity in mice by phenylquinone writhing test at dose of 200 mg/kg, po; type: functional
Procedure, shortened: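 Female mice received the drug orally in 1% acacia gum suspension (20 mL/kg) 1 h before i.p. 0.2 mL of 0.2% phenylquinone. Animals were caged individually and abdominal contractions counted over 20 min after injection; N = 4 mice per group; Dunnet's test.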

Rattus norvegicus [11] = experiment: Compound was tested for antiinflammatory activity in rats by carrageenam induced pleurisy test at dose of 200 mg/kg, po,% reduction in leucocytes; type: functional
Procedure, shortened: (§2)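 Rats were dosed orally (1% acacia gum suspension) at 48, 24 and 1 h before intrapleural carrageenan, per Di Rosa et al. Pleural exudate was assessed 6 h later as % reduction in volume and in leucocytes; N = 8 rats per group; Dunnet's test.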

Rattus norvegicus [12] = experiment: Compound was tested for antiinflammatory activity in rats by carrageenam induced pleurisy test at dose of 200 mg/kg, po; type: functional; procedure, shortened: as §2
Rattus norvegicus [13] = experiment: Compound was tested for antiinflammatory activity in rats adjuvant arthritis test after peroral administration of 50 mg/kg dose; type: functional; settings: route oral

| SMILES | inhibition in vivo at 50 mg/kg (Rattus norvegicus [2]) [%] | inhibition (Rattus norvegicus [3]) | inhibition in vivo at 200 mg/kg (Rattus norvegicus [4]) [%] | also measured |
| --- | --- | --- | --- | --- |
| CCN(CC)CCCNc1ccccc1-c1ccccc1NC(=O)Cc1ccc([N+](=O)[O-])cc1 | 16 |  |  | inhibition (Rattus norvegicus [1]): No significant effect |
| CCN(CC)CCNc1ccccc1-c1ccccc1NC(=O)Cc1ccc(N)cc1 |  | No significant effect | 33 |  |
| CCN(CC)CCNc1ccccc1-c1ccccc1NC(=O)Cc1ccccc1 |  |  |  | inhibition (Rattus norvegicus [5]): No significant effect; inhibition in vivo at 200 mg/kg (Rattus norvegicus [6]): 17% |
| CNc1ccccc1-c1ccccc1NC(=O)Cc1ccc(OC)cc1 | 22 |  | 20 |  |
| CNc1ccccc1-c1ccccc1NC(=O)Cc1ccc([N+](=O)[O-])cc1 | 16 |  |  | inhibition (Rattus norvegicus [1]): No significant effect |
| CCCNc1ccccc1-c1ccccc1NC(=O)Cc1ccc(Cl)cc1 |  | No significant effect | 33 |  |
| CCN(CC)CCCNc1ccccc1-c1ccccc1NC(=O)Cc1ccc(Cl)cc1 | 29 |  |  | inhibition (Rattus norvegicus [1]): No significant effect |
| CN(C)CCCNc1ccccc1-c1ccccc1NC(=O)Cc1ccc([N+](=O)[O-])cc1 |  |  |  | inhibition in vivo at 50 mg/kg (Rattus norvegicus [7]): 24%; inhibition (Rattus norvegicus [8]): No significant effect |
| CN(C)CCNc1ccccc1-c1ccccc1NC(=O)Cc1ccc(N)cc1 |  | No significant effect | 16 |  |
| CN(C)CCCNc1ccccc1-c1ccccc1NC(=O)Cc1ccc(Cl)cc1 | 30 |  |  | inhibition (Rattus norvegicus [1]): No significant effect |
| CC(=O)Oc1ccccc1C(=O)O [ASPIRIN] | 32 |  | 40 |  |
| Nc1ccccc1-c1ccccc1NC(=O)Cc1ccc(O)cc1 |  | No significant effect | 37 |  |
| COc1ccc(CC(=O)Nc2ccccc2-c2ccccc2NCCN(C)C)cc1 |  | No significant effect | 65 |  |
| CNc1ccccc1-c1ccccc1NC(=O)Cc1ccc(O)cc1 |  | No significant effect | 17 |  |
| CN(C)CCNc1ccccc1-c1ccccc1NC(=O)Cc1ccc([N+](=O)[O-])cc1 |  |  |  | inhibition (Rattus norvegicus [5]): No significant effect; inhibition in vivo at 200 mg/kg (Rattus norvegicus [9]): 54% |
| COc1ccc(CC(=O)Nc2ccccc2-c2ccccc2NCCCN(C)C)cc1 |  | No significant effect | 16 |  |
| CCN(CC)CCNc1ccccc1-c1ccccc1NC(=O)Cc1ccc([N+](=O)[O-])cc1 |  |  |  | LD50 [10]: 1130 mg/kg; inhibition in vivo at 200 mg/kg (Mus musculus): 34%; inhibition in vivo at 200 mg/kg (Rattus norvegicus [6]): 54%; Reduction (Rattus norvegicus [11]): 35%; Reduction (Rattus norvegicus [12]): 48%; inhibition in vivo at 50 mg/kg (Rattus norvegicus [13]): 33% |
| CCCCC1C(=O)N(c2ccccc2)N(c2ccccc2)C1=O [PHENYLBUTAZONE] |  |  | 42 | LD50 [10]: 650 mg/kg; inhibition in vivo at 200 mg/kg (Mus musculus): 45%; Reduction (Rattus norvegicus [11]): 35%; Reduction (Rattus norvegicus [12]): 43%; inhibition in vivo at 50 mg/kg (Rattus norvegicus [13]): 66% |
| CCNc1ccccc1-c1ccccc1NC(=O)Cc1ccc(O)cc1 |  | No significant effect | 45 |  |
| CCNc1ccccc1-c1ccccc1NC(=O)Cc1ccccc1 |  | No significant effect | 30 |  |
